Here are results for one compound from ChEMBL document CHEMBL3352526, “4-Quinolone-3-carboxylic acids as cell-permeable inhibitors of protein tyrosine phosphatase 1B” (Bioorg Med Chem, 2014).

Usually IC50 stands for the midpoint of a concentration-inhibition curve. As usually defined, the inhibition is the relative decrease from the control value, in per cent. Low values mean a weak effect, high ones a strong effect. In general, Ki refers to a dissociation constant, usually derived from enzyme kinetics or from competition with a known ligand. The low end stands for tighter binding, the high end for weaker binding.

Structures are written as SMILES. Calls of active or inactive are those of the source. The rule behind the calls is not given here.

Experiment [1] deals with T1, Tyrosine-protein phosphatase non-receptor type 1 (Homo sapiens) (UniProt P18031).
T1 sequence (whole entry): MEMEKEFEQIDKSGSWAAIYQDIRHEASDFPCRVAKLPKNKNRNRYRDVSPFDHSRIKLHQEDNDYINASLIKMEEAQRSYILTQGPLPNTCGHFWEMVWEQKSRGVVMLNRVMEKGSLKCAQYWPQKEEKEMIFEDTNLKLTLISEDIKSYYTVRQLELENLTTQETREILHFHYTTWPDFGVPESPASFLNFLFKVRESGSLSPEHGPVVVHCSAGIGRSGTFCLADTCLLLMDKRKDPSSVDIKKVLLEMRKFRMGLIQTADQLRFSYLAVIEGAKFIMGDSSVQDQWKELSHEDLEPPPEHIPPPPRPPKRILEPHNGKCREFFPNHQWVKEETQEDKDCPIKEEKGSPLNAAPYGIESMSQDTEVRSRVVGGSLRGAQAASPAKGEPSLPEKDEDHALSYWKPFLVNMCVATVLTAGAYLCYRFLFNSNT
The experiment can be described thus: Inhibition of PTP1B (unknown origin) expressed in CHO cells co-expressing human IRbeta assessed as increase in insulin-stimulated IRbeta phosphorylation at 90 uM after 1 hr by Western blotting analysis. Format: cell-based. A digest of the protocol: (§1)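 CHO/hIR cells grown in F12 with 10% FBS, penicillin/streptomycin, 37 °C, 5% CO2. After 2 h serum starvation, compound for 1 h, then 10 nM insulin for 10 min. Lysates in SDS loading buffer run on 8% SDS-PAGE, blotted with anti-pTyr (PY20); β-actin as loading control.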
(A western blot detects proteins with antibodies after separation by electrophoresis.)

In experiment [2] the target is T2, Tyrosine-protein phosphatase non-receptor type 11 (Homo sapiens, UniProt Q06124).
T2 sequence (Q06124 whole entry): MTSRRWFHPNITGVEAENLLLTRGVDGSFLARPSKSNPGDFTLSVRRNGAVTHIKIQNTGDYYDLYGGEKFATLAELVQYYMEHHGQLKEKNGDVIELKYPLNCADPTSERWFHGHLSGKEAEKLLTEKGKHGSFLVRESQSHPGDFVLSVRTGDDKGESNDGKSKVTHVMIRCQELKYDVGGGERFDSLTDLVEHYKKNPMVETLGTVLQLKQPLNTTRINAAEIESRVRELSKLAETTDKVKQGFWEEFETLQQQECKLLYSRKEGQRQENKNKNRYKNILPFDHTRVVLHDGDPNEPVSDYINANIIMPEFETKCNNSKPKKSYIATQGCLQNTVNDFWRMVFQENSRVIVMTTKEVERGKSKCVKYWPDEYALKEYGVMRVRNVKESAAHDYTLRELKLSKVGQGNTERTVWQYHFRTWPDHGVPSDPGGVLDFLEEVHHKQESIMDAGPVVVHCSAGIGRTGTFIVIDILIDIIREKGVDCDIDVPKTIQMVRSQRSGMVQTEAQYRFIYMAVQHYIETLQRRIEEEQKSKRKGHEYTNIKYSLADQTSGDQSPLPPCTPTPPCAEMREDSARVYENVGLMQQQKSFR
The experiment can be described thus: Inhibition of SHP2 (unknown origin) using 3-o-methylfluorescein phosphatase substrate by colorimetric assay. A digest of the protocol:
(§2)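 SHP1, SHP2 or LAR recombinant enzyme at 20 nmol/L with 10 µmol/L OMFP in 50 mmol/L MOPS pH 6.5, 2 mmol/L DTT, 1 mmol/L EDTA, 2% DMSO, 30 °C. Fluorescent product read at ex 485/em 530 nm; initial rate from the early linear part of the kinetic curve.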

The target of experiment [3] is T3, Receptor-type tyrosine-protein phosphatase F (Homo sapiens, UniProt P10586). Nature of the experiment: Inhibition of LAR (unknown origin) using 3-o-methylfluorescein phosphatase substrate by colorimetric assay. Summed up: as §2
For experiment [4], the species on record is Homo sapiens. The experiment can be described thus: Selectivity ratio of IC50 for LAR (unknown origin) to IC50 for PTP1B (unknown origin).
For experiment [5], the species on record is Homo sapiens. Nature of the experiment: Selectivity ratio of IC50 for SHP2 (unknown origin) to IC50 for PTP1B (unknown origin).
Experiment [6] deals with Tyrosine-protein phosphatase non-receptor type 6 (Homo sapiens, UniProt P29350). The experiment can be described thus: Inhibition of SHP1 (unknown origin) using 3-o-methylfluorescein phosphatase substrate by colorimetric assay. To be noted: read-out: IC50 (converted). Summed up:
as §2

Experiment [7] concerns the target T4, Tyrosine-protein phosphatase non-receptor type 1 (Homo sapiens, UniProt P18031).
T4 sequence (P18031 whole entry): T1 sequence (whole entry)
The experiment can be described thus: Inhibition of PTP1B (unknown origin) using pNPP as substrate by colorimetric assay. Summed up: (§3)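 GST-PTP1B or GST-TCPTP at 30 nmol/L, 2 mmol/L pNPP, 50 mmol/L MOPS pH 6.5, 2% DMSO, compounds serially diluted from DMSO. Hydrolysis followed continuously at 405 nm for 3 min at 30 °C. IC50 from nonlinear fit of % inhibition vs concentration with Hill coefficient; means ± SD of three replications.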

Experiment [8] addresses T5, Tyrosine-protein phosphatase non-receptor type 2 (Homo sapiens, UniProt P17706).
T5 sequence (P17706 whole entry): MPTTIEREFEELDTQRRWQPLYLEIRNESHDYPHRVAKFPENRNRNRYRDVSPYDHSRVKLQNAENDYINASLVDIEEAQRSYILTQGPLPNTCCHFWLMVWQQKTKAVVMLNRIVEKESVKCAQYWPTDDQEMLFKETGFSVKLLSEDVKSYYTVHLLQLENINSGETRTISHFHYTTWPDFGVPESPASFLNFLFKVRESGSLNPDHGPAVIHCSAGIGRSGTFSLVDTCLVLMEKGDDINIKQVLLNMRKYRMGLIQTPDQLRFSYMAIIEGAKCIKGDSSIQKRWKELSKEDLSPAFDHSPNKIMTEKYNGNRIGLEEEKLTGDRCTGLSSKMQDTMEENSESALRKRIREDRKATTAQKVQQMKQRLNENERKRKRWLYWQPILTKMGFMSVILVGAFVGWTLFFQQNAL
The experiment can be described thus: Inhibition of TCPTP (unknown origin) using pNPP as substrate by colorimetric assay. The following applies: read-out: IC50 (converted). Summed up: as §3

In experiment [9] the target is T1, Tyrosine-protein phosphatase non-receptor type 1 (Homo sapiens). Nature of the experiment: Inhibition of PTP1B (unknown origin) expressed in CHO cells co-expressing human IRbeta assessed as increase in insulin-stimulated IRbeta phosphorylation at 3 to 30 uM after 1 hr by Western blotting analysis. Format: cell-based. Summed up: as §1
Experiment [10] has as its target T6, Tyrosine-protein phosphatase non-receptor type 11 (Homo sapiens) (UniProt Q06124).
T6 sequence (whole entry): T2 sequence (Q06124 whole entry)
Nature of the experiment: Inhibition of SHP2 (unknown origin) using 3-o-methylfluorescein phosphatase substrate at 20 ug/ml by colorimetric assay.

For experiment [11], the species on record is Homo sapiens. Nature of the experiment: Selectivity ratio of IC50 for TCPTP (unknown origin) to IC50 for PTP1B (unknown origin).
For experiment [12], the target named is T4, Tyrosine-protein phosphatase non-receptor type 1. The experiment can be described thus: Competitive inhibition of PTP1B (unknown origin) using pNPP as substrate by Lineweaver-Burk plot. A digest of the protocol:
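Kinetics in 100 µL of 50 mmol/L MOPS pH 6.5 with 30 nmol/L PTP1B, pNPP in 2-fold dilutions from 80 mmol/L, at several inhibitor concentrations. Ki taken from a linear replot of apparent Km/Vmax (slope of double-reciprocal plot) against [I].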

In experiment [13] the target is T3, Receptor-type tyrosine-protein phosphatase F. The experiment can be described thus: Inhibition of LAR (unknown origin) using 3-o-methylfluorescein phosphatase substrate at 20 ug/ml by colorimetric assay.

T3 sequence (P10586 whole entry): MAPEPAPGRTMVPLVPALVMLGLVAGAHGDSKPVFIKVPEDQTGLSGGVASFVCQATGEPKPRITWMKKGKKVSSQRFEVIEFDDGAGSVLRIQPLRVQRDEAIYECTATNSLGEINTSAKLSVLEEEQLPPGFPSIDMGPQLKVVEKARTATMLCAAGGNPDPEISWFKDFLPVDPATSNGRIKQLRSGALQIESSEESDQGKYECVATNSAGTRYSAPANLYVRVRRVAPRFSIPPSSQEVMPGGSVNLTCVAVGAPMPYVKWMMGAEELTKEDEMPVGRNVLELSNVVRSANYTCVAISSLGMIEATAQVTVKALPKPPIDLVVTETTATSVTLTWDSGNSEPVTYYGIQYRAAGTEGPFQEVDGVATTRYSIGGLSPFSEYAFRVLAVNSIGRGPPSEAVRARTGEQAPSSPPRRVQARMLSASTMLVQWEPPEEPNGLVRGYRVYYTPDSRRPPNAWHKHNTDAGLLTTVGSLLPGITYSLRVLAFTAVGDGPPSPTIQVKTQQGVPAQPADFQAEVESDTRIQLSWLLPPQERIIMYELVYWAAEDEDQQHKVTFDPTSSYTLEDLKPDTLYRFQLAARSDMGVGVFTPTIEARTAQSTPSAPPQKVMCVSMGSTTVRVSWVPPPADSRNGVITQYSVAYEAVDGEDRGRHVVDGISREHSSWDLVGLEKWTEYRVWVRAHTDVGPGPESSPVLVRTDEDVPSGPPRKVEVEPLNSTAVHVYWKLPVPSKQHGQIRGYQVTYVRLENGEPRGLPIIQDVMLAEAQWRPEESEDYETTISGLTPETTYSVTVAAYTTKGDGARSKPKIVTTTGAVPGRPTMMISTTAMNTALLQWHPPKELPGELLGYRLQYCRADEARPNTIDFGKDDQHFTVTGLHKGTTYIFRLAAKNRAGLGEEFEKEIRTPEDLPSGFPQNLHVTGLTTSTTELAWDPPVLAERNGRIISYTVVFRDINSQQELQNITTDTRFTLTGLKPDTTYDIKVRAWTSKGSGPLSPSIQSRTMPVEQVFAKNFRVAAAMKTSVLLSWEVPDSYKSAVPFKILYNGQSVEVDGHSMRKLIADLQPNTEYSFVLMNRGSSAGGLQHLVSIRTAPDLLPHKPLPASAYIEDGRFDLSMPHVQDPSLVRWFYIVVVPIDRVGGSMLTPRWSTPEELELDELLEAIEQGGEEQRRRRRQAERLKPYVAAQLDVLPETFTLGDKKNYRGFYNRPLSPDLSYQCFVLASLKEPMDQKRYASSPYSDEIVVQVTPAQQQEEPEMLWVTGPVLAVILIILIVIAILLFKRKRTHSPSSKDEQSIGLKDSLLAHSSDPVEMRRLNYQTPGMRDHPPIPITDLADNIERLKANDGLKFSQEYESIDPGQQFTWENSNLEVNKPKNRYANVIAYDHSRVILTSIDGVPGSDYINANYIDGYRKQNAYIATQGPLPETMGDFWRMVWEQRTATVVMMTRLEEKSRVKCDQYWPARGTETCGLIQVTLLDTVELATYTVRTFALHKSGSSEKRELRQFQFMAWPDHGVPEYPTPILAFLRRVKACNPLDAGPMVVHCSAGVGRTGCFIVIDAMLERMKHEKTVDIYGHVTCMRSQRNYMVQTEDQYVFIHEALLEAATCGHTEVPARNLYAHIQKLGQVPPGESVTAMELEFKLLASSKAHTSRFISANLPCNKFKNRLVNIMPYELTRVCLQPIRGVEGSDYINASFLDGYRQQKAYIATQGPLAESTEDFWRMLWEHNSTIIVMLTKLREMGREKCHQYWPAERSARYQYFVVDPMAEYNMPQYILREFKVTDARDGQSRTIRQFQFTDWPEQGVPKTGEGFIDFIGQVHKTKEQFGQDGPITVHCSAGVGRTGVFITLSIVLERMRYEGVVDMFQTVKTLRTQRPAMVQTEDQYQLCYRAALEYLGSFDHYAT
Sequence of Tyrosine-protein phosphatase non-receptor type 6 (P29350 whole entry): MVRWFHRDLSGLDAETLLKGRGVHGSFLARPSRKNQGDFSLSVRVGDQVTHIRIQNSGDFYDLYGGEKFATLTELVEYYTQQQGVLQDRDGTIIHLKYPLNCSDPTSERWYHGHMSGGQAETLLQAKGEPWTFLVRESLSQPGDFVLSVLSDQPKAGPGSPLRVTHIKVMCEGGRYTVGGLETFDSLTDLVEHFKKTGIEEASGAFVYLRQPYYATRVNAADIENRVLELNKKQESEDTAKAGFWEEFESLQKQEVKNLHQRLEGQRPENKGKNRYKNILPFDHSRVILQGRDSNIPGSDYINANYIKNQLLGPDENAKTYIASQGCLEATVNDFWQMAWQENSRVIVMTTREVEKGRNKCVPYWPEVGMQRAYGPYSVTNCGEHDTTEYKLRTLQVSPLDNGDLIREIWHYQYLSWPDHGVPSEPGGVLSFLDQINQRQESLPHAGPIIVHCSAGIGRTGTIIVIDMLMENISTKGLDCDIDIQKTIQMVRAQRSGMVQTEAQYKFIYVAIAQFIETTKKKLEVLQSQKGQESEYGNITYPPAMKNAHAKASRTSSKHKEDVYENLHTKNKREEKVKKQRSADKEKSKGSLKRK

Take `CCOC(=O)/C(O)=C/C(=O)c1cccc(Cn2cc(C(=O)O)c(=O)c3cc(I)ccc32)c1`: in [1], the result was Active. Also, the IC50 entry in experiment [2] is “Not Active”; in experiment [3] it was “Not Active”; in experiment [6], 12.4 µM; in [7], 5.66 µM; in experiment [8], 11.5 µM. In addition, the Ratio IC50 in the experiment filed under Homo sapiens [4] was more than 10; in the experiment listed under Homo sapiens [5] it was more than 10; in the experiment listed under Homo sapiens [11], 2. Besides, the outcome in experiment [9] was inactive. The inhibition in experiment [10] and in experiment [13] was less than 50% throughout. In [12], this compound yielded a Ki of 1.33 µM.
